Rows were chosen to be rich in hits. Some 12% of all compounds tested hit in one or more screens of this group.
Autophagy mod: autophagy modulators in MEF cells, primary screen, imaging, high-content, MEF GFP-LC3; calls only at 10 µM (by protocol); 190,000 tested, 0.98% active; AID 463193, 2010; MEF GFP-LC3 puncta imaging; test concentration mostly 10 µM;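 active = percentage of spot-positive cells more than 3 SD above its plate mean, without a fluorescence outlier flag or 80% toxicity; inconclusive = no clear call, values can overlap the other calls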;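 note: spot-positive cell cutoff set from DMSO-treated cells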
Dynein cargo inh: inhibitors of GR-EGFP nuclear translocation, primary screen, dynein cargo transport inhibitor project, imaging, high-content, 3617.4 mouse cells; AID 1381, 2008; 220,000 tested, 0.47% active; test concentration mostly 20 µM; stimulated with dexamethasone, 1 µM; hits give low values; z-score, hits read low;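 active = plate z-score of nuclear minus cytoplasmic receptor signal below a set negative limit, without overly bright fluorescence or cell loss, cut at about -3.5 in these data, passing the limit was not always enough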;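 note: z-score of nuclear minus cytoplasmic ring GR-EGFP intensity difference per well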
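Buffer or medium – tet-free medium with charcoal-stripped serum · Signal – automated 10x imaging of fixed Hoechst-stained cells · Also added – dexamethasone agonist, 1.0 µM final, for 30 min · Incubation – induction 48 h, compound 1 h, agonist 30 min · Read-out – GR-EGFP nuclear translocation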
CHOP inhibitor: inhibitors of CHOP promoter induction, primary screen, cell-based, unfolded protein response, luciferase reporter. CHO-K1 CHOP-promoter luciferase, tunicamycin-induced, 15-18 h. inhibition, % at 10 µM. 220,000 tested, 3.8% active;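 active = compounds that reduced the stress-induced luciferase reporter signal by more than about 70% of percent inhibition, limit read from the data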;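 note: 0% = tunicamycin plus vehicle and 100% = wells without tunicamycin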
MT stabilizer: microtubule stabilizers in HeLa cells, primary screen, imaging, high-content imaging | 200,000 tested, 0.83% active | HeLa tubulin immunostaining HCS, 24 h; share of cells brighter than vehicle mean+2SD | % tubulin-high responders, % at 10 µM;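 active = plate Z-score above 3 for both tubulin-high and condensed-nucleus cell shares, with cell loss under 80%, at 10 µM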;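 note: anti alpha tubulin signal scored within the nucleus-defined area of each cell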
L major viab: Leishmania major promastigote growth inhibition, primary screen; inhibition, % at 10 µM; AID 1063, 2008; Leishmania major promastigotes, resazurin fluorescence viability; 200,000 tested, 9% active; in the data active = inhibition above about 50%;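 note: promastigotes grown with compound for 44 hours at 28 °C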
bCat nuc transl: modulators of beta-catenin nuclear translocation, primary screen, imaging, HeLa cells, immunofluorescence, high-content; nuclear translocation activity, % at 5 µM; 190,000 tested, 0.3% active; AID 1665, 2009;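 active = nuclear translocation activity above 50% at 5 µM, with a well cell count of 50 or more; inconclusive = wells under 50 cells across six images, flagged as toxic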;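 note: per-cell ratio of nuclear to cytoplasmic median beta-catenin stain intensity; plate controls were DMSO negative control for no effect and GSK-3 inhibitor IX positive control for full effect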
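Test system: human HeLa cells, native beta-catenin. Compound dosing: 5 µM primary single dose, 0.1% DMSO, 0.02–20 µM confirmation series. Incubation: compound exposure 24 h at 37°C. Detection: beta-catenin immunostaining with DAPI counterstain, 20x imaging, 6 fields/well. Read-out basis: Nuclear/cytoplasmic beta-catenin signal ratio, % activation.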
Dynein confirm: dynein cargo transport inhibitors, GR-EGFP translocation, confirmation, imaging, high-content imaging, GR-EGFP cells; shares compounds with Dynein cargo inh; AID 463116, 2010; calls only at 20 µM; 3617.4 GR-EGFP nuclear translocation imaging, dexamethasone-induced; 1,000 tested, 69% active;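 active = inhibition of receptor movement into the nucleus at or above a set limit in both runs, with normal cell brightness and cell count; inconclusive = limit reached in only one run, brightness and count normal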;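 note: dexamethasone at 1 µM final in well for 30 min; nuclear minus cytoplasmic GR-EGFP mean intensity difference in channel 2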
* marks the source's active call; other numbers are inactive results; i = inactive; ? = inconclusive; nt = not tested or not shown; + = active, no number.

SMILES	Autophagy mod	Dynein cargo inh	CHOP inhibitor	MT stabilizer	L major viab	bCat nuc transl	Dynein confirm
Cn1c(N)c(C(=O)COC(=O)CNS(=O)(=O)c2ccc(Cl)c(Cl)c2)c(=O)n(C)c1=O	i	0.88	-3	1	2	0	nt
Cn1c(=O)c(NCCc2ccccc2)c2c3c(cccc31)C(=O)c1ccccc1-2	?	-5.1*	67	3	8	-7	+
CCOC(=O)C1(Cc2ccccc2C)CCCN(Cc2ccc(NC(C)=O)cc2)C1 (stereo unspecified)	i	1.3	7	4	27	-2	nt
O=C(Oc1ccc2c(=O)c(Oc3ccc4ccccc4c3)coc2c1)c1cncc(Br)c1	i	0.81	-11	4	-11	-1	nt
CC1CCc2c(sc(Nc3nc4c(F)cccc4s3)c2C(N)=O)C1 (stereo unspecified)	i	1.2	50	6	5	8	nt
CN(C)c1ccc(/C=N/NC(=O)CCCO)cc1	i	-1	-18	2	-1	2	nt
Cc1cc(C)n(-c2nc(NCCN(C)C)c3c4c(sc3n2)CCCC4)n1	nt	-4.6*	-3	nt	nt	16	i
COc1ccc(/C(C)=N/NS(=O)(=O)c2cc(C)ccc2C)c(OC)c1	i	-0.26	20	4	18	0	nt
Cc1ccc(SC(=O)c2c(C)noc2-c2cc(C)on2)cc1	nt	-5.1*	18	nt	nt	-1	+
COC(=O)C1=C(C)N(CCC2=CCCCC2)C(=O)C1	i	-4.1*	15	1	15	nt	i
O=C(/C=C/c1ccc(F)cc1)c1cc(Br)ccc1O	nt	-3.8*	10	nt	nt	-2	+
CCOC(=O)C(NC(=O)c1cccc(Cl)c1)(Nc1sc2c(c1C(N)=O)CCC2)C(F)(F)F (stereo unspecified)	i	-4.5*	28	2	26	0	+
CCOc1ccc(-n2c(C)cc(C(=O)CCl)c2C)cc1	+	-4.8*	-427	3	100*	1	+
CN(c1ccccc1)S(=O)(=O)c1ccc(NC(=O)c2ccccc2)cc1	i	-0.16	48	2	24	1	nt
CCOC(=O)Cn1c(=O)oc2cc(S(=O)(=O)NC(C)c3ccccc3)ccc21 (stereo unspecified)	i	-0.28	8	2	-4	nt	nt
CCCCNC(=S)Nc1ccc(Cl)cc1	i	1.3	-26	3	25	0	nt
Cc1c2ccccc2nc2c(F)c(NCCO)c(F)c(F)c12	i	3.9	-35	9	46	3	nt
CCCNC(=O)Cn1c(=O)/c(=C\c2ccc(-c3ccc([N+](=O)[O-])cc3)o2)s/c1=C\C(=O)C(C)(C)C	?	-4.9	60	9	73*	1	+
COc1cccc(C2N(c3ccccc3)CCN2c2ccccc2)c1OC	i	0.45	55	7	5	1	nt
COc1ccc(-c2cccc([C@H]3[C@@H]4C=CCC[C@@]4(C)C(=O)N3Cc3ccccc3)c2)cc1	nt	-3.6*	-20	nt	nt	3	+
Cc1nn(Cc2ccccc2Cl)c2sc(C(=O)NC(C)(C)C)cc12	i	0.14	27	3	38	-3	nt
CCC(C)(C)C1CCc2[nH]nc(C(=O)N/N=C(\C)c3ccco3)c2C1 (stereo unspecified)	nt	-3.8*	21	nt	nt	-1	i
COc1ccc(NC(=O)/C(Cl)=C(/Cl)S(=O)Cc2ccccc2)cn1 (stereo unspecified)	i	-5.4*	nt	2	100*	-2	+
Cc1ccc(N(CCC#N)C(=O)CCl)cc1C	i	-4.4*	-48	4	79*	4	+
CC1CCCN(c2ccc([N+](=O)[O-])s2)C1 (stereo unspecified)	i	-0.27	-10	3	-7	0	nt
SMILES	Autophagy mod	Dynein cargo inh	CHOP inhibitor	MT stabilizer	L major viab	bCat nuc transl	Dynein confirm
CCOC(=O)C1C(=O)C=C(/C=C/c2ccc(N(C)C)cc2)CC1c1ccccc1 (stereo unspecified)	+	-9.9	39	7	7	-2	i
O=C(COc1ccc(Cl)cc1)NC1CCSC1=O (stereo unspecified)	i	0.64	21	4	-7	-2	nt
Cc1cc(NC(=O)CCCS(=O)(=O)c2nc(-c3cccs3)cc(C(F)(F)F)n2)no1	i	-4.8*	nt	6	44	-4	?
Cc1ccc(/C=C/C(=O)Nc2ccc([N+](=O)[O-])cc2)o1	i	-1	-14	1	9	1	nt
CCNc1ccc(Br)cc(C(=O)/C=C/c2c(Cl)cccc2Cl)c1=O	+	-5.6	-34	38	100*	7	+
CN(C)CCCn1c(SCC(=O)N2c3ccccc3Sc3ccccc32)nc2ccccc2c1=O	i	-4.2*	21	19	101*	0	i
C=CC(=O)N1c2ccccc2Sc2ccc(NC(=O)OCC)cc21	i	-2.7	-53	4	12	nt	nt
CN1CCN(c2nc(-c3cccnc3)nc3ccccc23)CC1	i	-0.11	-3	4	39	0	nt
Clc1ccc(OCCn2ccnc2)c(Cl)c1	i	1.2	6	3	25	0	nt
C/C=C(\CS(=O)(=O)c1ccccc1)S(=O)(=O)c1ccccc1	i	-3.6*	-47	4	26	-2	?
Cc1ccc(NNC(=O)c2ccc(Cl)cc2)nn1	nt	-0.55	-5	nt	nt	-3	nt
O=C(/C=C/c1ccccc1)/C=C/c1ccccc1	i	-7*	98*	4	100*	-2	+
O=[N+]([O-])c1c(NCCCO)cc(SCc2ccco2)c2nonc12	i	-3.5*	19	6	15	0	+
CCCC(=O)N1CCN(c2ccc(NC(=O)c3ccc([N+](=O)[O-])o3)cc2Cl)CC1	+	-4.7*	-62	4	101*	-2	+
CCOc1ncnc2c1oc1nc(CC(C)C)c3c(c12)CC(C)(C)OC3	i	-0.57	-7	3	10	0	nt
CC(=O)O/N=C/c1c(C)c(C=O)n2ccccc12	i	-0.59	31	4	-5	0	nt
O=C(CCl)Nc1cc(SCC(O)CO)cc([N+](=O)[O-])c1 (stereo unspecified)	+	-5.9*	0	93	17	11	+
CCc1cccc2c(C(=O)C(F)(F)F)cn(CC(=O)N3CCOCC3)c12	i	-0.72	-6	4	-4	1	nt
O=C1c2ccccc2-c2onc3ccc(NCc4ccco4)c1c23	i	-6.6	34	8	-2	2	i
Cn1ncc(C(=O)N=S(C)(=O)c2ccccc2)c1[N+](=O)[O-] (stereo unspecified)	nt	-0.15	-6	nt	nt	-1	nt

Source: PubChem BioAssay (several laboratories)
